Reference: ChEMBL document CHEMBL1131331, “Structure-activity studies on anticonvulsant sugar sulfamates related to topiramate. Enhanced potency with cyclic sulfate derivatives” (J Med Chem, 1998)
Values belong to the molecule of their own block, whether it stands above or below them.

Assays:
Mus musculus [1] = assay: Activity against maximal electroshock seizures in mice, 4 hr following oral administration of 75 mg/kg of compound; assay type: functional
How it was run: (§1)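 Mouse maximal electroshock seizure test. An electric shock is applied through corneal electrodes, and block of the hind-limb tonic-extensor seizure is scored. Compounds are given orally, usually to 10 mice per group, and tested 4 h after dosing. The result is reported as percent of dosed animals protected at the stated dose.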

Mus musculus [2] = assay: Inhibition of maximal electroshock seizures in mice, 4 hr following 10 mg/kg p.o. administration.; assay type: functional; settings: route oral; how it was run: as §1
Mus musculus [3] = assay: Effective dose against maximal electroshock seizures in mice, at 4 hr following oral administration of 10 mg/kg of compound; assay type: functional
Mus musculus [4] = assay: Activity against maximal electroshock seizures in mice, 4 hr following oral administration of 80 mg/kg of compound; assay type: functional; how it was run: as §1
Mus musculus [5] = assay: Activity against maximal electroshock seizures in mice, 4 hr following oral administration of 40 mg/kg of compound; assay type: functional; how it was run: as §1
Mus musculus [6] = assay: Activity against maximal electroshock seizures in mice, 4 hr following oral administration of 35 mg/kg of compound; assay type: functional; how it was run: as §1
[7] = (§2) Partition coefficient (logP); assay type: physicochemical; settings: octanol/water
How it was run: (§3)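 Apparent octanol–water partition coefficient D, measured in unbuffered water (pH 7.2–7.6) using an HPLC refractive-index assay. True P is calculated as […], and P7.4 as P/[1 + 10^(7.4 − pKa)], using pKa values from potentiometric titration.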

[8] = as §2; assay type: physicochemical; settings: octanol/water; how it was run: as §3; remark: listed apart in the source
[9] = as §2; assay type: physicochemical; settings: octanol/water; how it was run: as §3; remark: listed apart in the source
[10] = Pharmacokinetic parameter :log P7.4 log P value at pH 7.4; assay type: physicochemical; settings: buffer, read-out: Log D7.4; how it was run: as §3
[11] = Pharmacokinetic parameter :The dissociation constant values at 25 degrees C, obtained by potentiometric titration.; assay type: ADME
[12] = pH 7.4 value at 7.35 pH; assay type: ADME; how it was run: as §3
[13] = Inhibition concentration by inhibition of carbonic anhydrase from blood in Rat. 95% confidence limits are given in parentheses.
[14] = Inhibition concentration by inhibition of carbonic anhydrase from brain in Rat. 95% confidence limits are given in parentheses.
[15] = Inhibition concentration by inhibition of carbonic anhydrase from myelin in Rat. 95% confidence limits are given in parentheses.
[16] = Inhibition concentration by inhibition of carbonic anhydrase from synaptosomes in Rat. 95% confidence limits are given in parentheses.; assay type: subcellular, Brain
[17] = Inhibition concentration of the compounds were determined by inhibition of carbonic anhydrase from kidney in Rat. 95% confidence limits are given in parentheses.
Mus musculus [18] = species: Mus musculus; assay: Compound was tested for the effective dose (ED50) for each time point in Mice. 95% confidence limits are given in parentheses 1 Hour; assay type: functional
Mus musculus [19] = species: Mus musculus; assay: Compound was tested for the effective dose (ED50) for each time point in Mice. 95% confidence limits are given in parentheses 16 Hour; assay type: functional
How it was run: (§4)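 Mouse MES time-course study. Compounds are given orally, and hind-limb tonic-extensor block after corneal-electrode shock is scored at each time point. For each time point, the ED50 (mg/kg) is reported with 95% confidence limits.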

Mus musculus [20] = species: Mus musculus; assay: Compound was tested for the effective dose (ED50) for each time point in Mice. 95% confidence limits are given in parentheses 2 Hour; assay type: functional
Mus musculus [21] = species: Mus musculus; assay: Compound was tested for the effective dose (ED50) for each time point in Mice. 95% confidence limits are given in parentheses 24 Hour; assay type: functional; how it was run: as §4
Rattus norvegicus [22] = species: Rattus norvegicus; assay: Compound was tested for the effective dose (ED50) for each time point in Rats. 95% confidence limits are given in parentheses 48 Hour; assay type: functional
How it was run: (§5)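 Rat MES time-course study. Compounds are given orally, and block of the hind-limb tonic-extensor seizure induced by corneal electroshock is assessed at each time point. For each time point, the ED50 (mg/kg) is reported with 95% confidence limits.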

Rattus norvegicus [23] = species: Rattus norvegicus; assay: Compound was tested for the effective dose (ED50) for each time point in Rats. 95% confidence limits are given in parentheses 8 Hour; assay type: functional; how it was run: as §5
Rattus norvegicus [24] = species: Rattus norvegicus; assay: Compound was tested for the effective dose (ED50) for each time point in Rats. 95% confidence limits are given in parentheses 1 Hour; assay type: functional; how it was run: as §5
Rattus norvegicus [25] = species: Rattus norvegicus; assay: Compound was tested for the effective dose (ED50) for each time point in Rats. 95% confidence limits are given in parentheses 12 Hour; assay type: functional; how it was run: as §5
Rattus norvegicus [26] = species: Rattus norvegicus; assay: Compound was tested for the effective dose (ED50) for each time point in Rats. 95% confidence limits are given in parentheses 2 Hour; assay type: functional; how it was run: as §5
Rattus norvegicus [27] = species: Rattus norvegicus; assay: Compound was tested for the effective dose (ED50) for each time point in Rats. 95% confidence limits are given in parentheses 24 Hour; assay type: functional; how it was run: as §5
Rattus norvegicus [28] = species: Rattus norvegicus; assay: Compound was tested for the effective dose (ED50) for each time point in Rats. 95% confidence limits are given in parentheses 4 Hour; assay type: functional; how it was run: as §5
Rattus norvegicus [29] = species: Rattus norvegicus; assay: Compound was tested for the effective dose (ED50) for each time point in Rats. 95% confidence limits are given in parentheses 16 Hour; assay type: functional; how it was run: as §5
Mus musculus [30] = species: Mus musculus; assay: Compound was tested for the effective dose (ED50) for each time point in Mice. 95% confidence limits are given in parentheses 12 hr; assay type: functional; how it was run: as §4
Mus musculus [31] = assay: Activity against maximal electroshock seizures in mice, 4 hr following oral administration of 30 mg/kg of compound; assay type: functional; how it was run: as §1
Mus musculus [32] = assay: Activity against maximal electroshock seizures in mice, 4 hr following oral administration of 15 mg/kg of compound; assay type: functional; how it was run: as §1
[33] = pH 7.4 value at pH 7.25; assay type: ADME; how it was run: as §3
Mus musculus [34] = species: Mus musculus; assay: Compound was tested for the effective dose (ED50) for each time point in Mice. 95% confidence limits are given in parentheses 4 Hour; assay type: functional
[35] = Inhibition concentration by inhibition of carbonic anhydrase from kidney in Rat. 95% confidence limits are given in parentheses.
[36] = Inhibition concentration by inhibition of carbonic anhydrase from blood in Rat
[37] = Inhibition concentration by inhibition of carbonic anhydrase from brain in Rat
[38] = Inhibition concentration by inhibition of carbonic anhydrase from kidney in Rat
[39] = Inhibition concentration by inhibition of carbonic anhydrase from myelin in Rat
[40] = Inhibition concentration by inhibition of carbonic anhydrase from synaptosomes in Rat
Mus musculus [41] = assay: Compound activity was measured at 4 hr following administration of the oral dosage (perorally) 5 mg/kg in mice, and is reported as percent block at the given dose.; assay type: functional; how it was run: as §1
Mus musculus [42] = assay: Compound activity was measured at 4 hr following administration of the oral dosage (perorally) 300 mg/kg in mice, and is reported as percent block at the given dose.; assay type: functional; how it was run: as §1
Mus musculus [43] = assay: Activity against maximal electroshock seizures in mice, 4 hr following oral administration of 37.5 mg/kg of compound; assay type: functional; how it was run: as §1
Mus musculus [44] = assay: Activity against maximal electroshock seizures in mice, 4 hr following oral administration of 18.75 mg/kg of compound; assay type: functional; how it was run: as §1
[45] = pH 7.4 value at 7.61 pH; assay type: ADME; how it was run: as §3
Mus musculus [46] = assay: Activity against maximal electroshock seizures in mice, 4 hr following oral administration of 300 mg/kg of compound; assay type: functional; how it was run: as §1
Mus musculus [47] = assay: Activity against maximal electroshock seizures in mice, 4 hr following oral administration of 75 mg/kg; assay type: functional; how it was run: as §1

SMILES: CC1(C)O[C@H]2[C@@H]3OS(=O)(=O)O[C@@H]3CO[C@@]2(COS(=O)(=O)n2ccnc2)O1
Block (Mus musculus [1]): 100%
Block (Mus musculus [2]): 0%

SMILES: CC1(C)O[C@H]2[C@H](CO[C@]3(COS(N)(=O)=O)OC(C)(C)O[C@H]23)O1
ED50 (Mus musculus [3]): 82 mg/kg
Block (Mus musculus [4]): 50%
Block (Mus musculus [5]): 20%

SMILES: CC1(C)O[C@H]2[C@@H]3OS(=O)(=O)O[C@@H]3CO[C@@]2(COS(=O)(=O)N=[N+]=[N-])O1
Block (Mus musculus [2]): 0%
Block (Mus musculus [6]): 100%

logP [7]: 2.44
logP [8]: -1.01
logP [9]: 0.42
logD [10]: 0.38
pKa [11]: 8.51
P7.4 [12]: 2.42
IC50 [13]: 84 nM
IC50 [14]: 21 nM
IC50 [15]: 52 nM
IC50 [16]: 21 nM
IC50 [17]: 130 nM
SMILES: CC1(C)O[C@H]2[C@@H]3OS(=O)(=O)O[C@@H]3CO[C@@]2(COS(N)(=O)=O)O1
ED50 (Mus musculus [18]; Mus musculus, 1 h, read-out: ED50): 8.6 mg/kg
ED50 (Mus musculus [19]): 50 mg/kg
ED50 (Mus musculus [20]; Mus musculus, 2 h, read-out: ED50): 6.6 mg/kg
ED50 (Mus musculus [21]): 72 mg/kg
ED50 (Rattus norvegicus [22]): 18 mg/kg
ED50 (Rattus norvegicus [23]): 1 mg/kg
ED50 (Rattus norvegicus [24]): 3.8 mg/kg
ED50 (Rattus norvegicus [25]): 1.3 mg/kg
ED50 (Rattus norvegicus [26]): 5.1 mg/kg
ED50 (Rattus norvegicus [27]): 2.6 mg/kg
ED50 (Rattus norvegicus [28]): 1.7 mg/kg
Block (Mus musculus [6]): 100%
ED50 (Rattus norvegicus [29]): 2.5 mg/kg
ED50 (Mus musculus [30]): 23 mg/kg

SMILES: CC1(C)O[C@@H]2[C@H]3OS(=O)(=O)O[C@H]3CO[C@]2(COS(N)(=O)=O)O1
ED50 (Mus musculus [3]): 22 mg/kg
Block (Mus musculus [31]): 80%
Block (Mus musculus [32]): 30%

SMILES: CC1(C)O[C@@H]2[C@@H](CO[C@@]3(COS(N)(=O)=O)OC(C)(C)O[C@@H]23)O1 [TOPIRAMATE]
logP [7]: 3.26
logP [8]: 0.5
logP [9]: 0.53
logD [10]: 0.51
pKa [11]: 8.66
P7.4 [33]: 3.31
IC50 [13]: 8890 nM
IC50 [14]: 4550 nM
IC50 [15]: 1360 nM
IC50 [16]: 4840 nM
ED50 (Mus musculus [18]): 43.8 mg/kg
ED50 (Mus musculus [20]): 47.6 mg/kg
ED50 (Mus musculus [21]): > 1000 mg/kg
ED50 (Mus musculus [34]): 53.5 mg/kg
ED50 (Mus musculus [3]): 53 mg/kg
ED50 (Rattus norvegicus [22]): > 1000 mg/kg
ED50 (Rattus norvegicus [23]): 15 mg/kg
ED50 (Rattus norvegicus [24]): 15 mg/kg
ED50 (Rattus norvegicus [25]): 34 mg/kg
ED50 (Rattus norvegicus [26]): 16 mg/kg
ED50 (Rattus norvegicus [27]): 153 mg/kg
ED50 (Rattus norvegicus [28]): 6.7 mg/kg
ED50 (Rattus norvegicus [29]): 103 mg/kg
IC50 [35]: 8350 nM
ED50 (Mus musculus [30]): 246 mg/kg

IC50 [36]: 37 nM
IC50 [37]: 12 nM
IC50 [38]: 650 nM
IC50 [39]: 24 nM
IC50 [40]: 7 nM
SMILES: CC(=O)Nc1nnc(S(N)(=O)=O)s1 [ACETAZOLAMIDE]

SMILES: CCC1(CC)O[C@H]2[C@@H]3OS(=O)(=O)O[C@@H]3CO[C@@]2(COS(N)(=O)=O)O1
Block (Mus musculus [1]): 100%
Block (Mus musculus [2]): 0%

SMILES: CC1(C)O[C@@H]2[C@@H](CC[C@@]3(COS(N)(=O)=O)OC(C)(C)O[C@@H]23)O1
ED50 (Mus musculus [3]): 16.6 mg/kg
Block (Mus musculus [41]): 30%
Block (Mus musculus [6]): 80%

SMILES: CC(C)(C)OC(=O)N=S1O[C@@H]2[C@@H](CO[C@@]3(COS(N)(=O)=O)OC(C)(C)O[C@@H]23)O1 (stereo partly drawn)
Block (Mus musculus [42]): 40%

SMILES: CC1(C)O[C@H]2[C@H](O)[C@@H](Cl)CO[C@@]2(COS(N)(=O)=O)O1
ED50 (Mus musculus [3]): 24 mg/kg
Block (Mus musculus [43]): 90%
Block (Mus musculus [44]): 50%

logP [8]: 1.55
logP [9]: 1.52
logD [10]: 1.5
pKa [11]: 8.62
P7.4 [45]: 31.5
SMILES: CCC1(CC)O[C@@H]2[C@@H](CO[C@@]3(COS(N)(=O)=O)OC(C)(C)O[C@@H]23)O1
Block (Mus musculus [46]): 80%
Block (Mus musculus [47]): 0%

SMILES: CCNS(=O)(=O)OC[C@@]12OC[C@H]3OC(C)(C)O[C@H]3[C@@H]1OC(C)(C)O2
Block (Mus musculus [47]): 90%
Block (Mus musculus [6]): 0%
